This note sets out measurements from ChEMBL document CHEMBL3244196, “Synthesis and analgetic activity of 1,2,3,4,5,6-hexahydro-1,6-methano-3-benzozocines” (J Med Chem, 1978).

For data set [1], the species on record is Mus musculus. The data set is described as follows: Analgesic activity in mouse by Eddy hot-plate method. It counts as functional.
In data set [2] the test system is Rhesus monkey. The data set is described as follows: Toxicity in rhesus monkey assessed as physical drug dependence liability at 2 to 8 mg/kg by single dose suppression analysis. More on the design: dose 2-8 mg/kg. In kind it is organism-based, Macaca mulatta. Particulars: in vivo. The gist of the method: (§1)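 Rhesus monkeys addicted to morphine; single-dose suppression study scoring whether the test dose supports morphine dependence, i.e. suppresses withdrawal signs. Dose range 2-4 or 2-8 mg/kg, as given in each line.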

Data set [3] concerns Mus musculus. The data set is described as follows: Analgesic activity in sc dosed mouse by Eddy hot-plate method. In kind it is functional. (Hot-plate and tail-flick tests time the reaction to a heat stimulus.)
The test system of data set [4] is Rhesus monkey. The data set is described as follows: Psychotomimetic activity in morphine-dependent nonwithdrawn rhesus monkey assessed as antagonist activity by measuring precipitation of withdrawal symptoms at 2 to 8 mg/kg. It counts as organism-based, Macaca mulatta. More on the design: dose 2-8 mg/kg. The settings on record: in vivo.
For data set [5], the system named is Rhesus monkey. The data set is described as follows: Toxicity in rhesus monkey assessed as physical drug dependence liability at 2 to 4 mg/kg by single dose suppression analysis. Particulars: in vivo. It counts as organism-based, Macaca mulatta. More on the design: dose 2-4 mg/kg. Summed up: as §1
The test system of data set [6] is Rhesus monkey. The data set is described as follows: Psychotomimetic activity in morphine-dependent nonwithdrawn rhesus monkey assessed as antagonist activity by measuring precipitation of withdrawal symptoms at 2 to 4 mg/kg. In kind it is organism-based, Macaca mulatta. Also on record: dose 2-4 mg/kg. The settings on record: in vivo.

Molecules are shown by their SMILES. Active and inactive are the calls of the source. The rule behind the calls is not given here.

Broadly, the ED50 is the dose that gives a 50% effect, or the effect in half of the subjects. As to `CC1CCN(C)CCc2ccc(O)cc21` (configuration not stated), the ED50 in the data set listed under Mus musculus [1] was found to be 12.5 mg/kg.

In the case of `CC(C)=CCN1CCC2CC(C1)c1ccccc12` (configuration not stated), in the data set filed under Mus musculus [1], the ED50 entry is “inactive”.

Take `c1ccc2c(c1)C1CCNCC2C1` (configuration not stated): the values for the 50% effective dose (ED50) in the data set listed under Mus musculus [1] and in the data set on Mus musculus [3] were 4.9 mg/kg and 6.1 mg/kg, respectively. Further, the Activity entry in the data set with Rhesus monkey [2] and in the data set with Rhesus monkey [4] was “Non-toxic” each time.

With `CCCN1CCC2CC(C1)c1ccccc12` (configuration not stated), it took a dose of 16.2 mg/kg to reach the 50% effect level in the data set filed under Mus musculus [1] (ED50).

The molecule `CN1CC[C@]23c4c5ccc(O)c4O[C@H]2[C@@H](O)C=C[C@H]3[C@H]1C5` [MORPHINE] registered a 50% effective dose (ED50) in the data set filed under Mus musculus [1] of 1.2 mg/kg.

Take `CN1CC[C@@H]2CC1Cc1ccc(O)cc12`: the ED50 in the data set filed under Mus musculus [1] is 4.5 mg/kg.

Turning to `C=CCN1CCC2CC(C1)c1ccccc12` (configuration not stated), in the data set listed under Mus musculus [1], the median effective dose (ED50) was 19.4 mg/kg.

`CN1CCC2CC1Cc1ccccc12` (configuration not stated) had an ED50 in the data set listed under Mus musculus [1] of 11.2 mg/kg.

Regarding `c1ccc(CCN2CCC3CC(C2)c2ccccc23)cc1` (configuration not stated), in the data set listed under Mus musculus [1], the ED50 is 8.8 mg/kg.

`COc1ccc2c3c1O[C@H]1[C@@H](O)C=C[C@H]4[C@@H](C2)N(C)CC[C@@]341` [CODEINE] returned an ED50 in the data set listed under Mus musculus [1] of 7.5 mg/kg.

As to `CN1CCC2CC(C1)c1ccccc12` (configuration not stated), the ED50 is 4.2 mg/kg in the data set listed under Mus musculus [1] and 8.2 mg/kg in the data set with Mus musculus [3]. The Activity entry in the data set with Rhesus monkey [5] and in the data set on Rhesus monkey [6] was “Non-toxic” throughout.
